# Measured values collected from several papers.
# Lines come from different studies, so protocols differ.
# Target: Serine/threonine-protein kinase 33 (STK33, Homo sapiens, UniProt Q9BYT3)
SMILES,read-out,technique,concentration,remaining binding [%]
COc1cnc(Nc2cccc(S(N)(=O)=O)c2)nc1N1CCN(c2ccccc2)CC1,binding,competition with immobilised ligand,1 µM,100
O=C(O)c1cc(-c2ccc(C3CCNCC3)cc2)c2ccc(-c3ccc(C(F)(F)F)cc3)cc2c1,cell-free assay,competition with immobilised ligand,1 µM,100
O=C(NCC1CCOCC1)c1n[nH]cc1NC(=O)c1c(F)cccc1F,binding,competition with immobilised ligand,1 µM,79
CC1=C(C#N)[C@@H](c2ccc3[nH]nc(C)c3c2)C(C#N)=C(c2ccc(Cl)cc2)N1,cell-free assay,competition with immobilised ligand,1 µM,90.9
c1cnn2ncc(-c3ccnc(N4CCC45COC5)n3)c2c1,binding,,1 µM,100
COc1ncc2cc3ccccc3nc2c1C#N,cell-free assay,competition with immobilised ligand,5 µM,91
CC(=O)C1=C(C)N(c2cccc(C(F)(F)F)c2)C(=O)N[C@@H]1c1ccc(C#N)nc1,cell-free assay,competition with immobilised ligand,1 µM,91.6
c1cncc(-c2cccc(Nc3nccc(NC4CCCCC4)n3)c2)c1,binding,competition with immobilised ligand,10 µM,44
Nc1ncc2c(n1)-c1c([nH]c3ccc(C#CC4CC4)cc13)CCCC2,binding,competition with immobilised ligand,1 µM,100
O=C(NCc1ncc(C(F)(F)F)cc1Cl)c1ccc2c(c1)C1(CCS(=O)(=O)CC1)[C@H](C1CC1)N2S(=O)(=O)c1ccc(F)cc1,cell-free assay,competition with immobilised ligand,1 µM,100
F[C@@H]1CCN(c2nccc(-c3cnn4ncccc34)n2)C1,binding,,1 µM,100
O=C(NCCCN1CCOCC1)c1ccc(Nc2nccc(-c3cc4ccccc4s3)n2)cc1,binding,competition with immobilised ligand,1 µM,80
C[C@H]1CCN(c2nccc(-c3cnn4ncccc34)n2)C1,binding,,1 µM,100
C[C@@H](c1cccc(C#N)c1)n1cc(Cl)cc(C(N)=O)c1=N,cell-free assay,competition with immobilised ligand,1 µM,100
N[C@@H]1CCN(c2nccc(-c3cnn4ncccc34)n2)C1,binding,,1 µM,100
CCN1CCN(Cc2ccc(C(=O)Nc3ccc(C)c(Oc4ccc5c(c4)CC(=O)N5)c3)cc2C(F)(F)F)CC1,binding,competition with immobilised ligand,1 µM,100
O=C(c1ccc(Nc2nccc(-c3cc4ccccc4s3)n2)cc1)N1CCC(N2CCCC2)CC1,binding,competition with immobilised ligand,1 µM,100
C[C@@H](c1ccc(-n2cnc3c(N)ncnc32)cc1)N1CCc2nn(C)c(Cc3ccccc3)c2C1=O,binding,competition with immobilised ligand,0.1 µM,100
Cc1cnc(Nc2ccc(C(=O)N3CCC(N4CCCC4)CC3)cc2)nc1-c1cc2ccccc2s1,binding,competition with immobilised ligand,1 µM,60
Cc1cnn2ncc(-c3ccnc(N(C)C)n3)c2c1,binding,,1 µM,100
CN([C@@H]1CCc2c(CC(=O)O)c3ccccc3n2C1)S(=O)(=O)c1ccc(F)cc1,cell-free assay,competition with immobilised ligand,1 µM,100
COc1ccnn2ncc(-c3ccnc(N(C)C)n3)c12,binding,,1 µM,99
CNC(=O)c1ccc(Nc2ncc(C(F)(F)F)c(NCc3nccnc3N(C)S(C)(=O)=O)n2)cc1,cell-free assay,competition with immobilised ligand,0.1 µM,68
